# Test results published in paper PMC3153576 (Biochemistry, 2011).
# Assays:
# Assay type in all cases: binding
# PRMT1-SAH complex [1] = molecular target: T1, PRMT1-SAH complex (Rattus norvegicus, UniProt Q63009); test: Stopped-flow association with PRMT1-SAH
# Outline: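 His-tagged rat PRMT1 expressed in E. coli and Ni-resin purified. PRMT1 (2, 4, 6 μM) was preincubated with 100 μM SAH, then rapidly mixed with 0.4 μM fluorescein-labelled H4 peptide. Fluorescence quench read at ex 495 nm, 510 nm long-pass emission; 4–6 shots averaged. Traces fit double-exponential; kobs versus PRMT1 fit to two-step model for k1, k−1, k2, k−2.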
# PRMT1 = PRMT1 (Rattus norvegicus, UniProt Q63009); test: Stopped-flow dissociation from PRMT1; settings: compared with second phase in methylation course
# PRMT1, sequence (Q63009 whole entry): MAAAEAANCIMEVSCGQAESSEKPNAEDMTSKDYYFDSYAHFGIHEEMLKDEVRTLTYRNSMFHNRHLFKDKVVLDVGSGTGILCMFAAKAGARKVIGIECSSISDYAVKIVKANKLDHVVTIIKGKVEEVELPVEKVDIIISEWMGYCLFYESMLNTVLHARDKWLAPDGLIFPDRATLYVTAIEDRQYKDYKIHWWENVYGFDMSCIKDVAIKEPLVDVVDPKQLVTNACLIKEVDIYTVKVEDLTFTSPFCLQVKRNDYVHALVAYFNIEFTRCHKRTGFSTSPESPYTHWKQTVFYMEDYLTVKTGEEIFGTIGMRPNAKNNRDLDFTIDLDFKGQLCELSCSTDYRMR
# PRMT1-SAH complex [2] = molecular target: T1, PRMT1-SAH complex; test: Stopped-flow dissociation from PRMT1-SAH; settings: 100 μM SAH
# Outline: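 Trapping experiment using rat His-PRMT1. 0.4 μM fluorescein-labelled H4 peptide (H4FLme1 or H4FLme2) was premixed with 2 μM PRMT1 and 100 μM SAH, then rapidly mixed with 50 μM unlabelled H4(1–20). Fluorescence recovery read at ex 495 nm, 510 nm long-pass emission; 4–6 injections averaged; double-exponential fit.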
# T1 sequence (Q63009 whole entry, one chain of several): as the sequence (Q63009 whole entry) above
Substance,Observed first-order rate constant for binding (kobs) (PRMT1-SAH complex [1]; 2 μM PRMT1 in presence of the cofactor) [s⁻¹],Association rate constant with PRMT1-SAH relative to apo PRMT1 (PRMT1-SAH complex [1]; 100 μM SAH),"k2 + k−2 (plateau of the slow phase) (PRMT1-SAH complex [1]; two-step binding model (eq 5), 100 μM SAH, 30°C) [s⁻¹]",Dissociation rate constant relative to slow-phase (methylation) rate constants (PRMT1),koff from PRMT1-SAH relative to apo-PRMT1 (PRMT1-SAH complex [2])
Ac-SGRme1GKGGKGDpr(FL)GKGGAKRHRK [H4FLme1],248 ± 3,two-fold higher,36 ± 2,several thousand-fold larger,about three-fold lower
Ac-SGRme2GKGGKGDpr(FL)GKGGAKRHRK [H4FLme2],,,,several thousand-fold larger,
